Measured values as given in paper PMC3061052 (Nucleic Acids Research, 2010).
Where a chain is given by its changes, count along the chain named. “Also recorded” adds a separate entry of the source.

Legend:
[1] = target: T1, NpmA D55A (Escherichia coli, UniProt A8C927, D55A); test: ITC titration of NpmA D55A variant with cofactor; type: binding; details: 20°C
T1 sequence (A8C927 1-219 D55A): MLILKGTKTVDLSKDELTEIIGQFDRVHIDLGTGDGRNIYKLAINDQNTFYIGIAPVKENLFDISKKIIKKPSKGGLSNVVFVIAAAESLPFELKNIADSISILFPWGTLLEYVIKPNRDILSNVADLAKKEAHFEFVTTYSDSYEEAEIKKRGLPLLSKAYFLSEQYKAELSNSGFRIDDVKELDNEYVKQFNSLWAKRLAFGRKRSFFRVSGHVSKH

[2] = target: T2, NpmA D30A (Escherichia coli, UniProt A8C927, D30A); test: ITC titration of NpmA D30A variant with cofactor; type: binding; details: 20°C
T2 sequence (A8C927 1-219 D30A): T1 sequence (A8C927 1-219 D55A) with D30A, A55D

[3] = target: T3, NpmA (wild-type) (Escherichia coli, UniProt A8C927); test: ITC titration of wild-type NpmA with cofactor; type: binding
T3 sequence (A8C927 1-219): T1 sequence (A8C927 1-219 D55A) with A55D

[4] = target: T4, NpmA S195A (Escherichia coli, UniProt A8C927, S195A); test: ITC titration of NpmA S195A variant with cofactor; type: binding; details: 20°C
T4 sequence (A8C927 1-219 S195A): T1 sequence (A8C927 1-219 D55A) with A55D, S195A

[5] = target: T5, NpmA E88A (Escherichia coli, UniProt A8C927, E88A); test: ITC titration of NpmA E88A variant with cofactor; type: binding; details: 20°C
T5 sequence (A8C927 1-219 E88A): T1 sequence (A8C927 1-219 D55A) with A55D, E88A

[6] = system: E. coli BL21(DE3)pLysS cells carrying recombinant pET-25b(+) vector with different npmA variants; test: Kanamycin MIC dilution assay in cells carrying npmA variants; type: cell-based, Escherichia coli
Procedure, shortened: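 BL21(DE3)pLysS cells with pET-25b(+) npmA variants were grown overnight, diluted 100-fold in LB with ampicillin (100 mg/l) and chloramphenicol (34 mg/l), and grown to OD600 1. Cells were inoculated into the same medium with kanamycin at 0.5–1024 mg/l in twofold steps and incubated 18 h at 37°C. MIC was the lowest kanamycin concentration preventing visible growth.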

C[S+](CC[C@H](N)C(=O)[O-])C[C@H]1O[C@@H](n2cnc3c(N)ncnc32)[C@H](O)[C@@H]1O (stereo partly shown) [AdoMet, S-adenosylmethionine]
Kd for AdoMet [1]: completely lost their ability to interact; also recorded: No binding | Kd for AdoMet [2]: completely lost their ability to interact; also recorded: No binding | N (ITC single site fit) for AdoMet [3]: 1.1 | Kd ([3]; Kd for AdoMet, ITC, 20°C, no 30S subunit): 18 µM | Kd for AdoMet [4]: complete loss of AdoMet binding; also recorded: No binding | Kd for AdoMet [5]: completely lost their ability to interact; also recorded: No binding

Nc1ncnc2c1ncn2[C@@H]1O[C@H](CSCC[C@H](N)C(=O)O)[C@@H](O)[C@H]1O [AdoHcy, S-adenosylhomocysteine]
Kd for AdoHcy [1]: completely lost their ability to interact; also recorded: No binding | Kd for AdoHcy [2]: completely lost their ability to interact; also recorded: No binding | N (ITC single site fit) for AdoHcy [3]: 1.0 | Kd for AdoHcy [5]: completely lost their ability to interact; also recorded: No binding

NC[C@H]1O[C@H](O[C@H]2[C@H](O)[C@@H](O[C@H]3O[C@H](CO)[C@@H](O)[C@H](N)[C@H]3O)[C@H](N)C[C@@H]2N)[C@H](O)[C@@H](O)[C@@H]1O [Kanamycin, kanamycin]
Kanamycin MIC ([6]; Negative control (empty vector), 18 h at 37°C): 4 to 8 µg/mL | Kanamycin MIC ([6]; cells expressing NpmA D30A): 8 µg/mL | Kanamycin MIC ([6]; cells expressing NpmA D55A): 512 µg/mL | kanamycin MIC compared to the wt NpmA ([6]; cells expressing NpmA D55A): 50% | Kanamycin MIC ([6]; cells expressing NpmA E88A): 1024 µg/mL | Kanamycin MIC ([6]; cells expressing NpmA F177A): 1024 µg/mL | Kanamycin MIC ([6]; cells expressing NpmA K199A): 1024 µg/mL | Kanamycin MIC ([6]; cells expressing NpmA P106A): 1024 µg/mL | Kanamycin MIC ([6]; cells expressing NpmA R200A): 1024 µg/mL | Kanamycin MIC ([6]; cells expressing NpmA R205A): 1024 µg/mL | Kanamycin MIC ([6]; cells expressing NpmA S195A): 1024 µg/mL | Kanamycin MIC ([6]; cells expressing NpmA T109A): 1024 µg/mL | Kanamycin MIC ([6]; cells expressing NpmA W107A): 8 µg/mL | Kanamycin MIC ([6]; cells expressing NpmA W197A): 8 µg/mL | Kanamycin MIC ([6]; cells expressing NpmA-wt): 1024 µg/mL
